From ChEMBL document CHEMBL1144783, “Novel bisbenzimidazoles with antileishmanial effectiveness” (Bioorg Med Chem Lett, 2008)

Key:
[1] = tested on: Leishmania donovani; assay: Antileishmanial activity against Leishmania donovani by Alamar blue assay; format: functional, organism-based
How it was run: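 L. donovani promastigotes at 2×10^6 cells/ml, 96-well format. Compounds dissolved in DMSO (2 mg ml⁻¹ stock), diluted in culture medium to final concentrations; matching DMSO dilutions as controls. Incubation 72 h at 26 °C; growth read by Alamar blue.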

[2] = tested on: Trypanosoma brucei rhodesiense; assay: […] rhodesiense STIB 900 after 3 days; format: functional, organism-based; conditions: STIB 900, 72 h
How it was run: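 Bloodstream-form trypomastigotes, 8×10^3 per well in 100 μl medium, 96-well plates. Incubated 3 days, then resazurin added and fluorescence read after a further 24 h at 37 °C to gauge parasite growth. IC50 reported.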

[3] = tested on: Pneumocystis carinii; assay: Antileishmanial activity against Pneumocystis carinii; format: functional, organism-based
[4] = tested on: Vero; assay: Cytotoxicity against african green monkey Vero cells by neutral red assay; format: cell-based; conditions: Chlorocebus sabaeus

IC50 [2] | IC50 [3] | SMILES | IC50 [1] | IC90 [1] | IC50 [4]
> 60 µM | 54.1 µM | c1ccc2[nH]c(-c3ccc(OCCCCCOc4ccc(-c5nc6ccccc6[nH]5)cc4)cc3)nc2c1 | 1.4 µM | 3.1 µM | 28.7 µM
> 60 µM | 10.2 µM | c1ccc2[nH]c(-c3ccc(OCCCOc4ccc(-c5nc6ccccc6[nH]5)cc4)cc3)nc2c1 | 1.5 µM | 3.3 µM | 27.2 µM
0.85 µM | 5.2 µM | c1cc(OCCCCCOc2cccc(-c3nc4ccccc4[nH]3)c2)cc(-c2nc3ccccc3[nH]2)c1 | 10.3 µM | 45.1 µM | 12.3 µM
> 60 µM | > 100 µM | c1ccc2[nH]c(-c3ccc(OCCCCCCOc4ccc(-c5nc6ccccc6[nH]5)cc4)cc3)nc2c1 | 11.8 µM | 53.8 µM | 27.9 µM
> 60 µM | 169 µM | c1ccc2[nH]c(-c3ccc(OCCCCOc4ccc(-c5nc6ccccc6[nH]5)cc4)cc3)nc2c1 | 4.9 µM | 12.9 µM | > 100 µM
0.05 µM |  | N=C(N)c1ccc(OCCCCCOc2ccc(C(=N)N)cc2)cc1 [PENTAMIDINE] |  | 9.8 µM | > 100 µM
> 60 µM | > 100 µM | c1ccc2[nH]c(-c3ccc(OCCCCCCCOc4ccc(-c5nc6ccccc6[nH]5)cc4)cc3)nc2c1 | 13.6 µM | 56.2 µM | 46.1 µM
